We go through 23 molecules from ChEMBL document CHEMBL2384908, “Discovery of novel bromophenol 3,4-dibromo-5-(2-bromo-3,4-dihydroxy-6-(isobutoxymethyl)benzyl)benzene-1,2-diol as protein tyrosine phosphatase 1B inhibitor and its anti-diabetic properties in C57BL/KsJ-db/db mice” (Eur J Med Chem, 2013).

Activity calls are given as the source filed them. No cut-off for these calls is given here.

The target in data set [1] is T1, Tyrosine-protein phosphatase non-receptor type 1 (Homo sapiens) (UniProt P18031).
T1 sequence (whole entry): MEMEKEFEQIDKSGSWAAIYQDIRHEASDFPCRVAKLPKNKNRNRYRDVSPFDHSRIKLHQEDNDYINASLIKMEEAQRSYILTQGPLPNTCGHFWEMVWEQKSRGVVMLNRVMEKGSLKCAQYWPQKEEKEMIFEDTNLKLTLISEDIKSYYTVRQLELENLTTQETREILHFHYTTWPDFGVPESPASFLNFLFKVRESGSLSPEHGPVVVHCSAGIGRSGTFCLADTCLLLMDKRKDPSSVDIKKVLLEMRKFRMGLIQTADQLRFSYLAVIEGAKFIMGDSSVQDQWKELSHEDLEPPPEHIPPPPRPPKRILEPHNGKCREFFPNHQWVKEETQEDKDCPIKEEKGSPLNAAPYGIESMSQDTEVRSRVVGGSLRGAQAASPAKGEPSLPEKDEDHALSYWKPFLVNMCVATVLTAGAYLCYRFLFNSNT
Conditions: at 20 µg/mL.

Data set [2] deals with T1, Tyrosine-protein phosphatase non-receptor type 1 (Homo sapiens). Conditions: at 5 µg/mL.
Data set [3] concerns Mus musculus. The data set is described as follows: Antidiabetic activity in C57BL/KsJ db/db mouse assessed as reduction of blood glucose level at 50 mg/kg, po administered for 6 weeks. The data set is classed as functional. Summed up: (§1)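 C57BL/KsJ db/db mice, 6-8 weeks old, one-week adaptation, n = 10 per group, chow and water ad libitum. Compound suspended in 0.5% CMC-Na with 2% tween-80, given orally once daily for six weeks (about 0.2 mL/20 g). Vehicle-treated db/db model group. Blood glucose read weekly by glucometer.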

Data set [4] has as its system Mus musculus. The experiment in a line: Antidiabetic activity in C57BL/KsJ db/db mouse assessed as reduction of blood glucose level at 50 mg/kg, po administered for 6 weeks measured on first week. The data set is classed as functional. Summed up: as §1
Data set [5] concerns Mus musculus. The data set is described as follows: Antidyslipidemic activity in C57BL/KsJ db/db mouse assessed as reduction of triglycerides level in blood at 50 mg/kg, po administered for 6 weeks (reference value: 1.05 +/- 0.11 mmol/l). It counts as functional.
Data set [6] relates to Mus musculus. The experiment in a line: Antidyslipidemic activity in C57BL/KsJ db/db mouse assessed as reduction of triglycerides level in blood at 50 mg/kg, po administered for 6 weeks measured on 2nd week (reference value: 1.08 +/- 0.07 mmol/l). It counts as functional.
In data set [7] the test system is Mus musculus. The experiment in a line: […] activity in C57BL/KsJ db/db mouse assessed as reduction of glycated serum protein level in blood at 50 mg/kg, po administered for 6 weeks (reference value: 1.62 +/- 0.27 mmol/l). It counts as functional. The essentials:
(§2)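 db/db mice (C57BL/KsJ, 6-8 weeks, n = 10/group) given compound orally once daily for six weeks in 0.5% CMC-Na with 2% tween-80. Vehicle model group; db/dm mice as controls. At the end, overnight fast, then dosing; eyeball blood taken 1 h later into heparin tubes. HbA1c read by reagent kit. GSP measured in plasma by fructosamine method. Mean ± s.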

Data set [8] has as its system Mus musculus. The data set is described as follows: […] activity in C57BL/KsJ db/db mouse assessed as reduction of HbA1c level in blood at 50 mg/kg, po administered for 6 weeks (reference value: 2.65 +/- 0.40%). More on the design: scale not given: the % may be the effect or the level left. It counts as functional. The essentials: as §2
For data set [9], the system named is Mus musculus. The experiment in a line: Antidyslipidemic activity in C57BL/KsJ db/db mouse assessed as reduction of total cholesterol level in blood at 50 mg/kg, po administered for 6 weeks measured on 2nd week (reference value: 3.5 +/- 0.2 mmol/l). It counts as functional.
Data set [10] relates to Mus musculus. The experiment in a line: Antidyslipidemic activity in C57BL/KsJ db/db mouse assessed as reduction of total cholesterol level in blood at 50 mg/kg, po administered for 6 weeks (reference value: 3.3 +/- 0.5 mmol/l). It counts as functional.
The test system of data set [11] is Mus musculus. The experiment in a line: Antidyslipidemic activity in C57BL/KsJ db/db mouse assessed as reduction of total cholesterol level in blood at 25 mg/kg, po administered for 6 weeks measured on 2nd week (reference value: 3.5 +/- 0.2 mmol/l). The data set is classed as functional.
For data set [12], the system named is Mus musculus. The data set is described as follows: Antidiabetic activity in C57BL/KsJ db/db mouse assessed as reduction of food and water intake at 25 to 50 mg/kg, po administered for 6 weeks. It counts as functional, organism-based. Summed up: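 db/db mice (C57BL/KsJ, 6-8 weeks), n = 10 per group, dosed orally once daily for six weeks as a suspension in 0.5% CMC-Na plus 2% tween-80. Vehicle model group; db/dm mice as non-diabetic controls. Food intake recorded weekly.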

Data set [13] concerns Mus musculus. The data set is described as follows: […] activity in C57BL/KsJ db/db mouse assessed as reduction of glycated serum protein level in blood at 25 mg/kg, po administered for 6 weeks (reference value: 1.62 +/- 0.27 mmol/l). It counts as functional. The essentials: as §2
The test system of data set [14] is Mus musculus. The data set is described as follows: Toxicity in C57BL/KsJ db/db mouse assessed as mortality at 25 to 50 mg/kg, po administered for 6 weeks. The data set is classed as organism-based. More on the design: dose 25-50 mg/kg, route oral. Conditions: in vivo, 1008 h.
Data set [15] has as its system Mus musculus. The experiment in a line: Antidyslipidemic activity in C57BL/KsJ db/db mouse assessed as reduction of triglycerides level in blood at 25 mg/kg, po administered for 6 weeks (reference value: 1.05 +/- 0.11 mmol/l). It counts as functional.
The test system of data set [16] is Mus musculus. The data set is described as follows: Antidyslipidemic activity in C57BL/KsJ db/db mouse assessed as reduction of total cholesterol level in blood at 25 mg/kg, po administered for 6 weeks (reference value: 3.3 +/- 0.5 mmol/l). It counts as functional.
Data set [17] has as its system Mus musculus. The experiment in a line: Antidiabetic activity in C57BL/KsJ db/db mouse assessed as reduction of blood glucose level at 25 mg/kg, po administered for 6 weeks measured on 3rd week. More on the design: scale not given: the % may be the effect or the level left. The data set is classed as functional. Summed up:
as §1

Data set [18] relates to Mus musculus. The experiment in a line: Antidiabetic activity in C57BL/KsJ db/db mouse assessed as reduction of blood glucose level at 50 mg/kg, po administered for 6 weeks measured on 3rd week. It counts as functional. More on the design: scale not given: the % may be the effect or the level left. Summed up:
as §1

Data set [19] has as its system Mus musculus. The data set is described as follows: Antidyslipidemic activity in po dosed C57BL/KsJ db/db mouse assessed as reduction of triglycerides level in blood administered for 6 weeks. The data set is classed as functional, organism-based.
Data set [20] relates to Mus musculus. The experiment in a line: Antidyslipidemic activity in po dosed C57BL/KsJ db/db mouse assessed as reduction of total cholesterol level in blood administered for 6 weeks. The data set is classed as functional, organism-based.
In data set [21] the test system is Mus musculus. The experiment in a line: Toxicity in C57BL/KsJ db/db mouse assessed as change in body weight at 25 to 50 mg/kg, po administered for 6 weeks. Conditions: in vivo, 1008 h. The data set is classed as organism-based. More on the design: dose 25-50 mg/kg, route oral.
In data set [22] the test system is Mus musculus. The experiment in a line: Antidyslipidemic activity in C57BL/KsJ db/db mouse assessed as reduction of triglycerides level in blood at 25 mg/kg, po administered for 6 weeks measured on 2nd week (reference value: 1.08 +/- 0.07 mmol/l). It counts as functional.
In data set [23] the test system is Mus musculus. The experiment in a line: […] activity in C57BL/KsJ db/db mouse assessed as reduction of HbA1c level in blood at 25 mg/kg, po administered for 6 weeks (reference value: 2.65 +/- 0.40%). It counts as functional. More on the design: scale not given: the % may be the effect or the level left. Summed up: as §2
For data set [24], the target named is T2, Tyrosine-protein phosphatase non-receptor type 1 (Homo sapiens, UniProt P18031).
T2 sequence (P18031 whole entry): T1 sequence (whole entry)
The experiment in a line: Inhibition of human recombinant GST-tagged PTP1B using para-nitrophenyl phosphate as substrate after 2 mins.

Broadly, the inhibition is how much of the control response was suppressed. In [1], `COc1cc(C2OCc3cc(OC)c(OC)c(Br)c32)c(Br)c(Br)c1OC` (configuration not stated) returned an inhibition of 11.4%.

In the case of `CCOCc1cc(O)c(O)c(Br)c1Cc1cc(O)c(O)c(Br)c1`, the inhibition stood at 17.3% in [2] and 50.6% in data set [1].

For `COCc1cc(O)c(O)c(Br)c1Cc1cc(O)c(O)c(Br)c1Br`, the inhibition in data set [2] was determined as 25.3%; in [1] it was 51.9%.

Take `CCCOCc1cc(O)c(O)c(Br)c1Cc1cc(O)c(O)c(Br)c1Br`: the inhibition in data set [2] is 55.7%; in data set [1], 86.2%.

Consider `COCc1cc(OC)c(OC)c(Br)c1C(=O)c1cc(OC)c(OC)c(Br)c1Br`, for which the inhibition came out at 17.7% in data set [2] and 61.8% in data set [1].

Take `Cc1cc(O)c(O)c(Br)c1Cc1cc(O)c(O)c(Br)c1Br`: the inhibition turned out to be 32.1% in data set [2] and 53.4% in data set [1].

`CN(CCOc1ccc(CC2SC(=O)NC2=O)cc1)c1ccccn1` (configuration not stated) [ROSIGLITAZONE]: the Activity stood at 8 mmol/L in data set [3]; 8.9 mmol/L in data set [4]; 1.29 mmol/L in [5]; 1.06 mmol/L in data set [6]; 2.6 mmol/L in data set [7]; 2.56% in data set [8]. For the same molecule, the Activity in data set [9] is listed as 6.5 mmol/L; in [10] it was 7.7 mmol/L.

Consider `CC(C)COCc1cc(O)c(O)c(Br)c1Cc1cc(O)c(O)c(Br)c1Br`, for which the Activity is recorded as 7.7 mmol/L in data set [11]; 3.29 mmol/L in [13]; “Non-toxic” in data set [14]; 1.41 mmol/L in [15]; 8.5 mmol/L in data set [16]; 1.48 mmol/L in data set [5]. Moreover, the Activity in [17] was 32.7%; in [18], 36.4%; in data set [6], 1.35 mmol/L; in data set [19] it was “Dose-dependent effect”; in data set [20], “Dose-dependent effect”; in data set [7], 3 mmol/L. Besides, the Activity is 3.03% in [8]; “Toxic” in data set [21]; 7.8 mmol/L in data set [9]; 1.16 mmol/L in [22]; 3.24% in data set [23]; 9.1 mmol/L in data set [10]. Besides, the result in [12] was Active. The inhibition in data set [2] stood at 48.3%; in [1], 96.2%.

For the molecule `COc1cc(C)c(Cc2c(Br)c(Br)c(OC)c(OC)c2Br)c(Br)c1OC`, the inhibition in [2] is 38.2%; in data set [1], 72.6%.

In [1], `COc1cc(Cc2c(C)cc(OC)c(OC)c2Br)cc(Br)c1OC` returned an inhibition of 14.5%.

For the molecule `COc1ccc(C(=O)c2c(C)cc(OC)c(OC)c2Br)cc1OC`, in [1], the inhibition was found to be 28.9%.

The molecule `COc1cc(Cc2c(CO)cc(OC)c(OC)c2Br)cc(Br)c1OC` returned an inhibition in data set [1] of 5.62%.

`COc1cc(C2OC(=O)c3cc(OC)c(OC)c(Br)c32)c(Br)c(Br)c1OC` (configuration not stated) returned an inhibition in [1] of 10.6%.

In the case of `COc1cc(C(=O)c2c(C)cc(OC)c(OC)c2Br)cc(Br)c1OC`, the inhibition in data set [1] worked out at 36.7%.

As for `CCCCOCc1cc(O)c(O)c(Br)c1Cc1cc(O)c(O)c(Br)c1Br`, the inhibition in data set [2] was found to be 27.2%; in data set [1], 64.6%.

For `COc1cc(Cc2c(CO)cc(OC)c(OC)c2Br)c(Br)c(Br)c1OC`, the inhibition worked out at 29.1% in [2] and 74.9% in data set [1].

In the case of `COc1c(Br)c(C)c(Cc2c(Br)c(Br)c(OC)c(OC)c2Br)c(Br)c1OC`, the inhibition was determined as 40.1% in [2] and 75.3% in [1].

On to `CCOCc1cc(OC)c(OC)c(Br)c1C(=O)c1cc(OC)c(OC)c(Br)c1Br`, for which the inhibition in [2] is 17.6%; in data set [1], 73.8%.

One may read the IC50 as the concentration that gives 50% inhibition. Regarding `Oc1cc(Cc2cc(Br)c(O)c(Br)c2Br)c(Br)c(Br)c1O`, in data set [24], the IC50 turned out to be 2420 nM.

As to `COc1cc(C(=O)c2c(C(=O)O)cc(OC)c(OC)c2Br)c(Br)c(Br)c1OC`, the inhibition in [1] stood at 29.9%.

On to `COc1cc(C(=O)c2c(C)cc(OC)c(OC)c2Br)c(Br)c(Br)c1OC`, for which the inhibition in data set [1] stood at 48.6%.

Take `COc1cc(Cc2c(C)cc(OC)c(OC)c2Br)c(Br)c(Br)c1OC`: the inhibition in data set [2] was 43.1%; in data set [1], 87.5%.

With `COC(=O)c1cc(OC)c(OC)c(Br)c1C(=O)c1cc(OC)c(OC)c(Br)c1Br`, the inhibition in data set [2] is 23.8%; in data set [1], 55.3%.
